Experimental data as given in PubChem BioAssay.
Active and inactive are the calls of the source.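 Rule for the calls: active = duplicate-averaged activation above buffer control mean plus 5 SD of those controls; inactive = the rest.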

Assay: nonspecific flux increase, KCNQ1-free cells – parental CHO cells, counter-screen for KCNQ1 potentiator project (AID 493006);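 for activation: fluorescence ratio of max minus min over baseline after K+ and Tl+ depolarization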
Conditions: parental CHO-K1 cells, FluxOR thallium flux, at 10 µM; stronger effect = higher value
In short: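 Benchmarks – buffer and R-L3 controls · Assay system – untransfected host CHO-K1 cells with FluxOR thallium dye · Measure – fluorescence change ratio scaled 0% buffer, 100% R-L3 · Technique – kinetic thallium-flux fluorescence · Timing – overnight 37 °C plating, 90 min RT dye, 20 min compound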
In the case of `CC(Sc1n[nH]c(N)n1)C(=O)NC1CCCCC1C` (centres undefined), the activation is reported as 152% (active).
In the case of `Cc1snnc1C(=O)NC(=S)Nc1ccccc1`, the activation is reported as 205% (active).
With `O=C(NC(=S)NCc1ccccc1)c1cccs1` the activation was 167% (active).
With `Cc1cc(C)c2ccc(C)[n+]([O-])c2c1O` the outcome was “inactive”.
With `COC(=O)c1c(NC(=O)c2ccccc2)sc(C(=O)c2ccccc2)c1C` the outcome was “inactive”.
With `Cc1cccc(S(=O)(=O)Nc2cccc3c2C(=O)c2ccccc2-3)c1` the outcome was “inactive”.
For `COc1cc(Br)cc(C=Nc2cccc(C(F)(F)F)c2)c1O`, the outcome was “inactive”.
In the case of `COc1ccc(OCC(=O)Nc2cccc(C(C)=O)c2)cc1`, the outcome is reported as “inactive”.
For `N#C/C(=C/c1cn(-c2ccccc2)nc1-c1cccc(S(=O)(=O)N2CCOCC2)c1)C(=O)NCc1ccco1`, the outcome was “inactive”.
With `CCOc1ccc(N2CC(C(=O)Nc3cc(Cl)ccc3-n3cncn3)CC2=O)cc1` (centres undefined) the outcome was “inactive”.
With `O=C(CCC(=O)N1CCOc2ccc(Cl)cc21)NCCN1CCOCC1` the outcome was “inactive”.
With `CCCCCn1c(=O)c2ccccc2n2c(=S)[nH]nc12` the activation was 152% (active).
For `CCC(C)NC(=O)c1cc(Cl)c(NC(=O)C2=C(C)OCCS2)cc1OC` (centres undefined), the outcome was “inactive”.
With `O=C(CSc1ccc2ccccc2n1)Nc1ccc(N2CCOCC2)cc1` the outcome was “inactive”.
In the case of `COc1ccc(OC)c(S(=O)(=O)CC(O)CS(=O)(=O)c2ccccc2)c1` (centres undefined), the outcome is reported as “inactive”.
With `OC(c1ccccc1)c1cccnc1` (centres undefined) the activation was 146% (active).
For `CC(Oc1ccc(Cl)cc1Cl)C(=O)NC(=S)N1CCc2ccccc21` (centres undefined), the activation was 151% (active).
For `O=C(N/N=C/c1c[nH]c2ccccc12)C1COc2ccccc2O1` (centres undefined), the outcome was “inactive”.
With `Cn1c(=O)c2nc3ccccc3nc2n(C)c1=O` the activation was 168% (active).
